CAL PDZ FP-1 – CAL PDZ (human) peptide binding inhibition; Q9HD26; purified CAL PDZ, TMR-peptide fluorescence polarization, 1 h; inhibition, % at 24.9 µM; 300,000 tested, 0.92% active; AID 602252;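 active means mean inhibition of at least 30% with at least half of replicates also reaching 30%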
ATG4B inh – inhibitors of human ATG4B cysteine protease. Q9Y4P1. ATG4B cleavage of LC3-PLA2, NBD-HPC fluorescence, 1 h. inhibition, % at 8.33 µM. 340,000 tested, 0.51% active. AID 504462; in the data active means inhibition above about 40%
SR-BI DiI-HDL act – SR-BI HDL lipid transfer activation; CHO ldlA[mSR-BI] cells, DiI-HDL uptake fluorescence, 3 h; 100 = double the neutral-control signal; activation, % at 12.5 µM; 320,000 tested, 0.096% active;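 active means mean replicate activation of at least 60% and every replicate at or above 60%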
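system = CHO ldlA[mSR-BI] cells, LDL receptor-null, SR-BI overexpressing | medium = Ham's F12 with 0.5% BSA, HEPES 25 mM, pH 7.4 | probe or stimulus = DiI-HDL 10 µg/mL | compound dosing = single-point compound dose | incubation = compound exposure 3 h, 37 °C | technique = DiI fluorescence, bottom read | read-out = cell-associated DiI fluorescence as measure of HDL uptake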
SR-BI DiI inh – mouse SR-BI HDL lipid transfer inhibition; Q61009; 320,000 tested, 0.96% active; ldlA[mSR-BI] CHO cells, DiI-HDL uptake fluorescence, 3 h; inhibition, % at 12.5 µM;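 active means mean replicate inhibition of at least 70% and a set share of replicates each scoring 70 or more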
Target sequence (Q61009 whole entry, looked up): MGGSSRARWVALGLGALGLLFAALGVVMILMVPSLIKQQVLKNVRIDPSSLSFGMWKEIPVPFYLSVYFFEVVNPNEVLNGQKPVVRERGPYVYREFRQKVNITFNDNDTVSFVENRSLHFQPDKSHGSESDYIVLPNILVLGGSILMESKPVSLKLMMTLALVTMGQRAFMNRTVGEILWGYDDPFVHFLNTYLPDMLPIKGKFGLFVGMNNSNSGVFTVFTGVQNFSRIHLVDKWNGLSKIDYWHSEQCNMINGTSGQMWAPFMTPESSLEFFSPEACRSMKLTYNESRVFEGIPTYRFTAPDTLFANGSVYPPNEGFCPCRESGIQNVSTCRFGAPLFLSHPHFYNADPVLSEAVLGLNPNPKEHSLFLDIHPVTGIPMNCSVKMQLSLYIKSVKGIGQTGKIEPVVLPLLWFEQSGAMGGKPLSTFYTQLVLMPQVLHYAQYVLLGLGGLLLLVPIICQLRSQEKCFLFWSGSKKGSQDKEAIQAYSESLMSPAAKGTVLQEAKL
CAL PDZ FP-2 – blocks peptide binding to human CAL PDZ domain; Q9HD26; purified CAL PDZ, TMR-peptide fluorescence polarization, 1 h; inhibition, % at 20 µM; 330,000 tested, 0.02% active; AID 504414;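 active means highest replicate inhibition of at least 40%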
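Assay system – tagged CAL PDZ protein CerCALP, purified · Timing – 1 h at RT · Compound – single point, 20 µM · Measured by – fluorescence polarization from S- and P-plane intensities, G-factor corrected · Evaluation – inhibition from polarization loss · Probe or stimulus – TMR reporter peptide T*-PRC34 · Buffer or medium – pH 7.4 phosphate-saline buffer, reducing agent, detergent, IgG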
Each line names hits and unclear results; the compound was inactive in the other large screens. Only some compounds are listed: those with a hit (about 2.3% of all), similar ones and a draw of the others.

O=C(NNC(=O)C1CCN(S(=O)(=O)c2ccccc2C(F)(F)F)CC1)c1ccccc1O	SR-BI DiI inh 100
CCCN1C(=O)/C(=C/c2ccco2)SC1=Nc1ccc(OC)cc1	SR-BI DiI inh 79
COc1cc(/C=C/C(=O)NC(=O)c2ccccc2O)ccc1O	none (no result: SR-BI DiI-HDL act)
CCN(CC)C(=O)c1ccc2c(=O)n(Cc3ccc4c(c3)OCO4)c(=S)[nH]c2c1	none
CCOc1c(C)cc(S(=O)(=O)NCc2ccccn2)c(C)c1C	CAL PDZ FP-1 67 (no result: CAL PDZ FP-2)
COc1cc(NC(=S)NC(=O)c2c(OC)cccc2OC)ccc1NC(=O)c1cccs1	SR-BI DiI inh 74
O=C(NC1CCCCCC1)C1CCN(S(=O)(=O)c2c(Cl)cccc2Cl)CC1	none
COc1ccc(CC(=O)NCCC(C)C)cc1S(=O)(=O)N1CCOCC1	CAL PDZ FP-1 42
COc1ccc(C(=O)NCC(=O)N/N=C/C=C/c2ccccc2)cc1OC	SR-BI DiI inh 83.0
CCOc1ccc(S(=O)(=O)N(CC)CC(=O)NCc2cccnc2)cc1C	none (no result: SR-BI DiI-HDL act, SR-BI DiI inh)
COCCn1c(=NC(=O)/C=C/c2ccccc2)sc2cc(NC(C)=O)ccc21	SR-BI DiI inh 88
Cc1ccc(S(=O)(=O)N2CCN(C(=O)CNC(=O)c3ccc(Cl)cc3)CC2)cc1	none (no result: CAL PDZ FP-1)
Cc1cc(C)nc(NC(=O)Cc2ccc(Br)cc2)n1	none
COc1ccc(/C=C/C(=O)OCC(=O)c2ccc[nH]2)cc1	none
Cc1cccc(C)c1OCc1cc(C(=O)N2CCN(c3ccc(F)cc3)CC2)no1	none
COc1ccc(CC(=O)NNS(=O)(=O)c2ccc([N+](=O)[O-])cc2)cc1OC	SR-BI DiI-HDL act 61.4
CCn1cc(C(=O)N[C@H](C(=O)NCCCOC)C(C)C)c(=O)c2cc3c(cc21)OCO3	none
CC(C)(C)C(=O)c1cnc(Nc2ccccc2Cl)s1	none
CCc1ccc(CN(C)Cc2nc(COc3ccccc3)no2)nc1	CAL PDZ FP-1 49
S=C(Nc1ccccc1Cl)NC1CCN(Cc2ccccc2)CC1	none
O=C(NNC(=O)c1cccs1)c1ccc(Cl)c(S(=O)(=O)N2CCCC2)c1	none
CS(=O)(=O)N1CCc2cc(C(=O)OCC(=O)c3ccccc3)ccc21	CAL PDZ FP-1 98.2
CCC(C)C(=O)Nc1nc(C)c(-c2csc(Nc3cc(Cl)ccc3OC)n2)s1 (stereo not given)	SR-BI DiI inh 72
O=C(N/N=C/c1cc(Br)c(O)c(Br)c1O)c1ccc2c(c1)OCCO2	none
O=S(=O)(Cc1ccccc1)N=Nc1c(O)[nH]c2ccc(Br)cc12	CAL PDZ FP-1 81.5
O=C(NNS(=O)(=O)c1ccc(F)cc1)c1ccccc1F	CAL PDZ FP-1 41
Nc1nc(SCC(=O)c2ccc(Cl)cc2)c2ncn(C3OC(CO)C(O)C3O)c2n1 (stereo not given)	CAL PDZ FP-1 53
COc1ccccc1OCCNC(=O)c1ccc(Br)cc1	CAL PDZ FP-1 33 (no result: CAL PDZ FP-2)
COc1ccc(-c2csc(Nc3ncccc3C)n2)cc1OC	SR-BI DiI inh 72.0
O=C(NNC(=O)C1CCN(S(=O)(=O)c2c(Cl)cccc2Cl)CC1)c1ccccc1O	SR-BI DiI inh 103
Cc1ccc(C(=O)Nc2cccc(-c3ccc(N4CCOCC4)nn3)c2)cc1C	SR-BI DiI inh 77
c1ccc(-c2nc(SCc3nc4ccccc4[nH]3)c3oc4ccccc4c3n2)cc1	none
C=CCN1C(=O)c2ccc(C(=O)N(C)CC(=O)Nc3ccccc3C(F)(F)F)cc2C1=O	none
Cc1ccc(-c2ccc(/C=N\NC(=O)c3cc4c(ccc5ccccc54)o3)o2)cc1[N+](=O)[O-]	none
COc1ccc(CCC(=O)NCC(c2ccco2)N2CCc3ccccc32)cc1 (stereo not given)	none
CCN1C(=O)C(=Cc2cccc(OC)c2Oc2ccc([N+](=O)[O-])cc2[N+](=O)[O-])SC1=S	SR-BI DiI inh 75 (no result: CAL PDZ FP-2)
CC1C(c2ccc3c(c2)OCO3)c2cc3c(cc2OC1N1CCOCC1)OCO3 (stereo not given)	none
CC1(C)CC(=O)C(C=NCCCO)=C(O)C1	none
Cc1ccc(-c2nc(Nc3cccc(C)c3)sc2CC(=O)O)cc1	none (no result: CAL PDZ FP-1)
CCN(C(=O)CSc1nc(C)nc2sc(C)c(C)c12)c1ccc(F)cc1	none
CC(C)N(Cc1ccccc1)C(=O)COC(=O)c1cnc(Cl)c(Cl)c1	CAL PDZ FP-1 42
COc1ccc(/C=N/NC(=O)CNC(=O)c2ccncc2)cc1OC	CAL PDZ FP-1 54.9
O=C(CCS(=O)(=O)c1cccc2nonc12)Nc1ccc(Br)cc1	none

High-throughput results (PubChem)
